Assay results from ChEMBL document CHEMBL1124609, “Synthesis and anticonvulsant properties of 2,3,3a,4-tetrahydro-1H-pyrrolo[1,2-a]benzimidazol-1-ones” (J Med Chem, 1989).

What was measured:
[1] = Relative lipophilicity; assay type: physicochemical; settings: reversed-phase TLC, acetone/water 2:1
Summary of the method: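 Reversed-phase TLC on silanized silica gel plates dried 1 h at 105 °C, with acetone/water 2:1 v/v as mobile phase. Compounds were applied from chloroform solution (3 mg/mL). Rf is the mean of five runs with different plate positions, and RM = log[(1/Rf) - 1].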

Mus musculus [2] = organism: Mus musculus; experiment: Anticonvulsant activity against audiogenic seizures in DBA/2 mice; assay type: functional
Summary of the method: (§1)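 DBA/2 mice of either sex (6-12 g, 21-25 days old), dosed ip in 80% DMSO/20% distilled water. 45 min later exposed to a mixed-frequency 109-dB sound for up to 60 s. Latency to and incidence of wild running, clonus, tonus and respiratory arrest were scored. ED50 (±95% confidence limits) by Litchfield and Wilcoxon.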

Rattus norvegicus [3] = organism: Rattus norvegicus; experiment: Anticonvulsant activity against maximal electroshock seizures(MES) in rats; assay type: functional
Summary of the method: (§2)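 Adult male Wistar rats (200-250 g), groups of 10, dosed ip in 80% DMSO/20% distilled water. 60 min later a 50-mA, 60-Hz alternating current was given through ear electrodes for 0.2 s. Protection was absence of tonic hind limb extension. ED50 (±95% confidence limits) by Litchfield and Wilcoxon.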

Mus musculus [4] = organism: Mus musculus; experiment: Compound was tested for its activity against clonic seizures phase in […] mice; Completely protected; assay type: functional; summary of the method: as §1
Rattus norvegicus [5] = organism: Rattus norvegicus; experiment: Compound was tested for its activity against tonic hind limb extension in MES test in rats; Completely antagonized; assay type: functional, Hindlimb; summary of the method: as §2

Row | RM [1] | SMILES | ED50 (Mus musculus [2]) | ED50 (Rattus norvegicus [3]) | Activity (Mus musculus [4]) | Activity (Rattus norvegicus [5])
1 | -0.084 | O=C1CCC2(c3ccc(F)cc3)Nc3ccccc3N12 (centres undefined) | 356 µmol/kg | 575 µmol/kg | – | –
2 | -0.279 | Cc1ccc2c(c1)N1C(=O)CCC1(C)N2 (centres undefined) | 122 µmol/kg | 197 µmol/kg | – | –
3 | -0.162 | CC12CCC(=O)N1c1cc(Cl)ccc1N2 (centres undefined) | 148 µmol/kg | 234 µmol/kg | – | –
4 | -0.167 | CC12CCC(=O)N1c1ccc(Cl)cc1N2 (centres undefined) | 79.4 µmol/kg | 88.2 µmol/kg | – | –
5 | -0.237 | CC12CCC(=O)N1c1cc([N+](=O)[O-])ccc1N2 (centres undefined) | > 600 µmol/kg | > 600 µmol/kg | – | –
6 | 0.028 | O=C1CCC2(c3ccc(F)cc3)Nc3ccc(Cl)cc3N12 (centres undefined) | 178 µmol/kg | 198 µmol/kg | – | –
7 | – | O=C1NC(=O)C(c2ccccc2)(c2ccccc2)N1 [PHENYTOIN] | 19.8 µmol/kg | 55.5 µmol/kg | – | –
8 | -0.007 | O=C1CCC2(c3ccccc3)Nc3cc(Cl)ccc3N12 (centres undefined) | 95.9 µmol/kg | 126 µmol/kg | – | –
9 | -0.187 | CC12CCC(=O)N1c1ccc([N+](=O)[O-])cc1N2 (centres undefined) | > 600 µmol/kg | > 600 µmol/kg | – | –
10 | 0.019 | O=C1CCC2(c3ccc(F)cc3)Nc3cc(Cl)ccc3N12 (centres undefined) | 87.3 µmol/kg | 105 µmol/kg | – | –
11 | – | CCCC(CCC)C(=O)O [VALPROIC ACID] | 1230 µmol/kg | 1890 µmol/kg | – | –
12 | -0.005 | O=C1CCC2(c3ccccc3)Nc3ccc(Cl)cc3N12 (centres undefined) | 179 µmol/kg | 271 µmol/kg | – | –
13 | -0.131 | O=C1CCC2(c3ccccc3)Nc3ccccc3N12 (centres undefined) | 161 µmol/kg | 200 µmol/kg | – | –
14 | 0.068 | O=C1CCC2(c3ccc(Cl)cc3)Nc3cc(Cl)ccc3N12 (centres undefined) | 143 µmol/kg | 281 µmol/kg | – | –
15 | -0.033 | O=C1CCC2(c3ccc(Cl)cc3)Nc3ccccc3N12 (centres undefined) | 166 µmol/kg | 234 µmol/kg | – | –
16 | 0.073 | O=C1CCC2(c3ccc(Cl)cc3)Nc3ccc(Cl)cc3N12 (centres undefined) | 347 µmol/kg | 501 µmol/kg | – | –
17 | -0.284 | Cc1ccc2c(c1)NC1(C)CCC(=O)N21 (centres undefined) | 97.7 µmol/kg | 141 µmol/kg | – | –
18 | -0.341 | CC12CCC(=O)N1c1ccccc1N2 (centres undefined) | 26.3 µmol/kg | 35.5 µmol/kg | 100 µM/kg | 200 µM/kg
